Assay results reported in ChEMBL document CHEMBL4680065, “Pharmacophore-based screening of diamidine small molecule inhibitors for protein arginine methyltransferases” (RSC Med Chem, 2021).
Active and inactive are the calls of the source. No cut-off for these calls is given here.

How the values were obtained:
HEL = assay: Antiproliferative activity against human HEL cells assessed as inhibition of cell growth measured after 72 hrs by CellTiter-Glo assay; format: functional, cell-based
Outline: (§1)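 Cells were cultured with the test agent, serially diluted, for 72 h. The control received the same amount of DMSO. Cell viability was then measured, and IC50 values were taken from sensitivity curves.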

CMK = assay: Antiproliferative activity against human CMK cells assessed as inhibition of cell growth measured after 72 hrs by CellTiter-Glo assay; format: functional, cell-based; outline: as §1
[1] = target: T1, Protein arginine N-methyltransferase 1 (Homo sapiens, UniProt Q99873); assay: Inhibition of PRMT1 in human MEG-01 cells assessed as reduction in RBM15 total asymmetric arginine methylation level at 100 to 200 nM measured after 24 hrs by immunoblotting analysis; format: cell-based; details: dose 100-200 nM
Outline: (§2)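 MEG01 cells were cultured for 24 h with the inhibitor (100 nM, 200 nM) or with DMSO control. Cell extracts were resolved by SDS-PAGE and immunoblotted with anti-methyl-RBM15 antibody and the pan-asymmetric methylation antibody α-Asym24. Equal loading was checked by Ponceau S staining.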

MEG-01 = assay: Antiproliferative activity against human MEG-01 cells assessed as inhibition of cell growth measured after 72 hrs by CellTiter-Glo assay; format: functional, cell-based; details: MEG-01, 72 h; outline: as §1
[2] = target: T2, Protein arginine N-methyltransferase 6 (Homo sapiens, UniProt Q96LA8); assay: Inhibition of PRMT6 (unknown origin) assessed as residual activity at 10 uM using biotin-labeled SMD1 as substrate incubated for 30 mins in presence of [3H]-SAM cofactor by scintillation proximity assay relative to control
Outline: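 Single-point profiling used 10 μM inhibitor added to the enzyme, [3H]-SAM and substrate mixture. Methylated substrate was quantified by scintillation proximity assay. Reactions were held at initial rate, with yield under 10% and substrate near Km. Enzyme, [3H]-SAM and substrate final levels are given in the supplement.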
Target sequence in this assay (Q96LA8 whole entry, looked up): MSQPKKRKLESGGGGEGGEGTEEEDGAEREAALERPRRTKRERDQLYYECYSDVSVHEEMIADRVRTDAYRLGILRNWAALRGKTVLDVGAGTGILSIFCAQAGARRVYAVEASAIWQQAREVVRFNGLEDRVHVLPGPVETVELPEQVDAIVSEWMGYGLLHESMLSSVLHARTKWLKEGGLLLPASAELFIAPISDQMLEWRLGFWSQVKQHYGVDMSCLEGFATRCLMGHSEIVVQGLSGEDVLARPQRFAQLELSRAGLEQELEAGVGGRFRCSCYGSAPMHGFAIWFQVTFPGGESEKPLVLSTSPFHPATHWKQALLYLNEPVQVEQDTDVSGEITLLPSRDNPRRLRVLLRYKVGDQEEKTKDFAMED

[3] = target: T1, Protein arginine N-methyltransferase 1; assay: Non-competitive inhibition of recombinant His-tagged PRMT1 (unknown origin) expressed in Escherichia coli BL21 (DE3) using varying levels of [3H]-SAM as cofactor
Outline: (§3)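 His-tagged human PRMT1 was expressed in E. coli BL21(DE3) and Ni-affinity purified. IC50 was measured by SPA at varied SAM or biotinylated H4 peptide (0.3125–4.5 μM), with the other component fixed near its Km (0.5 μM); n = 2.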

[4] = target: T2, Protein arginine N-methyltransferase 6; assay: Inhibition of PRMT6 (unknown origin) using biotin-labeled SMD1 as substrate incubated for 30 mins in presence of [3H]-SAM cofactor by scintillation proximity assay
Target sequence in this assay (Q96LA8 whole entry): as the sequence (Q96LA8 whole entry, looked up) above

[5] = target: T1, Protein arginine N-methyltransferase 1; assay: Non-competitive inhibition of recombinant His-tagged PRMT1 (unknown origin) expressed in Escherichia coli BL21 (DE3) using varying levels of biotin-labeled histone H4-20 as substrate; outline: as §3
[6] = target: T1, Protein arginine N-methyltransferase 1; assay: Inhibition of PRMT1 in human MEG-01 cells assessed as reduction in RBM15 methylation level measured after 24 hrs by immunoblotting analysis; format: cell-based; outline: as §2
PRMT5/MEP50 complex = PRMT5/MEP50 complex (Homo sapiens, UniProt O14744); assay: Inhibition of PRMT5/MEP50 (unknown origin) using biotin-labeled histone H4-20 peptide as substrate incubated for 8 mins in presence of [3H]-SAM cofactor by scintillation proximity assay; format: protein-complex assay
Outline: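 Part of a methyltransferase selectivity panel. Test compound was serially diluted into a mixture of enzyme, [3H]-SAM cofactor and substrate. Methylated substrate was quantified by scintillation proximity assay. Reactions were held at initial-rate conditions with substrate turnover under 10%, and substrate concentrations were near Km.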

[7] = target: T3, Histone-arginine methyltransferase CARM1 (Homo sapiens, UniProt Q86X55); assay: Inhibition of recombinant GST-tagged CARM1 (unknown origin) expressed in Escherichia coli using […] incubated for 120 mins in presence of [3H]-SAM cofactor by radioactive filter plate assay
T3 sequence (Q86X55 whole entry): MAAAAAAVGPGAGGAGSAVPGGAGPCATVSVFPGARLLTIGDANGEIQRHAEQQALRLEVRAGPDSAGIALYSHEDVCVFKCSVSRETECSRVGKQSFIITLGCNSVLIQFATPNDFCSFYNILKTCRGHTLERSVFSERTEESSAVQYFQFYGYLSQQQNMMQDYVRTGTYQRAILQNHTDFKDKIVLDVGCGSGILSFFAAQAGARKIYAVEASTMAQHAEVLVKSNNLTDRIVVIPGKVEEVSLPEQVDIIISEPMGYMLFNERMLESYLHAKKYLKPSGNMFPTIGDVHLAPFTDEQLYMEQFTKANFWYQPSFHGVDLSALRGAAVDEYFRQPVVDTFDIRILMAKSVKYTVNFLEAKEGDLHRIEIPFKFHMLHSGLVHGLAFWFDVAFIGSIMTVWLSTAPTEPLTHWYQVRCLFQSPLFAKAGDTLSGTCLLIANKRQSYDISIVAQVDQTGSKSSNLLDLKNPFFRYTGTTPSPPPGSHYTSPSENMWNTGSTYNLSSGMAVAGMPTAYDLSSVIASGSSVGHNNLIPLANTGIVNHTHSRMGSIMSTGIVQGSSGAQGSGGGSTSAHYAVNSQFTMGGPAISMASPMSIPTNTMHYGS

T1 sequence (Q99873 whole entry, looked up): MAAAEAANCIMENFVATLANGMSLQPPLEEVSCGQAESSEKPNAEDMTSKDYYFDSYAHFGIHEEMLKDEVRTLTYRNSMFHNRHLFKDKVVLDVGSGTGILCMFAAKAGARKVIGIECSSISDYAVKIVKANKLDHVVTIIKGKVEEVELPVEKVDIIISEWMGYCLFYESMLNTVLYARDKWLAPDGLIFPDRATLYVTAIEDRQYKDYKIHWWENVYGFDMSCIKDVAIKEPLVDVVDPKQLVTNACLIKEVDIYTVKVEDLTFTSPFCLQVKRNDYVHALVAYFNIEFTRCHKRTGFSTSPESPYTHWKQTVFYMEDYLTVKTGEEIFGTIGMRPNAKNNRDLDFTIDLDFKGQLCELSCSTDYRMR
PRMT5/MEP50 complex, sequence (O14744 whole entry): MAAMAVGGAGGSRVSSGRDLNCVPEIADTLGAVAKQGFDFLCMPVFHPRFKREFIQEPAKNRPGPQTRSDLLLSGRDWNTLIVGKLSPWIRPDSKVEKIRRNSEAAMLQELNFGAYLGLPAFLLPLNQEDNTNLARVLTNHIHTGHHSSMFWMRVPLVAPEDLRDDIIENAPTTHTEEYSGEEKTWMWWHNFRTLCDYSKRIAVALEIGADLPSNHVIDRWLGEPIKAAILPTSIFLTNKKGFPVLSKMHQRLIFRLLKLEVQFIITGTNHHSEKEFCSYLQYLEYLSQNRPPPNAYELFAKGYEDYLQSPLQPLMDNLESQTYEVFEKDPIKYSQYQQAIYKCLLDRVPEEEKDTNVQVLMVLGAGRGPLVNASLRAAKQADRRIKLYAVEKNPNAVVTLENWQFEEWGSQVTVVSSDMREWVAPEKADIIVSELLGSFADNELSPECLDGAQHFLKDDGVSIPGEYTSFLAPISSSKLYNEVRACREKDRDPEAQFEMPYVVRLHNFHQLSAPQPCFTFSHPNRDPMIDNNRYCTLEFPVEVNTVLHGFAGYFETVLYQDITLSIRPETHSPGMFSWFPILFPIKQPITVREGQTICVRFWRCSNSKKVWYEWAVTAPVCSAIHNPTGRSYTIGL
PRMT5/MEP50 complex, sequence (Q9BQA1 whole entry, further chain): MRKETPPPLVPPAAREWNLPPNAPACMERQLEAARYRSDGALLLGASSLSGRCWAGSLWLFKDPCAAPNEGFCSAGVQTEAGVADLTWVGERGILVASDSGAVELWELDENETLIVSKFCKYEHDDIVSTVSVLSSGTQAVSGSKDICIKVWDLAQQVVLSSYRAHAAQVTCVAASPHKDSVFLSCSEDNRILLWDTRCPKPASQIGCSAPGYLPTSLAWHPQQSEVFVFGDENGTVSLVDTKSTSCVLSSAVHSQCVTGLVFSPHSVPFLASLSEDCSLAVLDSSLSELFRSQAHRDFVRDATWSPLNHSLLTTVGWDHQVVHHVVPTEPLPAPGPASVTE

Q: What does the source list for `N=C(N)c1ccc(Nc2ccc(-c3cc4ccc(C(=N)N)cc4[nH]3)cc2)cc1`?
A: IC50 (HEL): 2270 nM; IC50 (CMK): 1310 nM; inhibition [1]: Active; IC50 (MEG-01): 1030 nM; Activity [2]: 22.9%; inhibition [3]: Active; IC50 [4]: 2800 nM; inhibition [5]: Active; inhibition [6]: Dose-dependent effect; IC50 (PRMT5/MEP50 complex): 6800 nM; IC50 [7]: 27600 nM
